The results in this text go back to ChEMBL document CHEMBL5120809, “Dimers of isatin derived α-methylene-γ-butyrolactone as potent anti-cancer agents” (Bioorg Med Chem Lett, 2022).

The subject of assay [1] is OVCAR-5. The assay can be described thus: Antiproliferative activity against human OVCAR-5 cells assessed as cell growth inhibition measured after 3 days by cell viability assay. The conditions noted are these: OVCAR-5, 72 h. Type of assay: functional, cell-based.
In assay [2] the test system is A2780. Kind of assay: Antiproliferative activity against human A2780 cells assessed as cell growth inhibition measured after 3 days by cell viability assay. In kind it is functional, cell-based. The note with it: A2780, 72 h.
In another assay the test system is MIA PaCa-2. Kind of assay: Antiproliferative activity against human MIA PaCa-2 cells assessed as cell growth inhibition measured after 3 days by cell viability assay. Type of assay: functional, cell-based. The conditions noted are these: MIA PaCa-2, 72 h.
Assay [3] addresses Transcription factor p65 (Homo sapiens) (UniProt Q04206). Kind of assay: Covalent modification of RELA in TNF-alpha induced human OVCAR-5 cells assessed as inhibition of nuclear localization of protein at 10 uM pretreated for 2 hrs followed by TNF-alpha stimulation for 10 mins by Western blot analysis. In kind it is cell-based. The note with it: filed as modulator. Summed up:
(§1)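 Two sets of OVCAR5 cells treated with DMSO or compound; one set stimulated with TNFα, the other left unstimulated as control; read-out by western blot.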

For assay [4] the target is unchanged. Kind of assay: Covalent modification of RELA in human MIA PaCa-2 cells assessed as increase in PARP cleavage at 10 uM incubated for 2 hrs by Western blot analysis. The note with it: filed as modulator. In kind it is cell-based. Put shortly:
(§2)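 Cancer cells treated with or without compound; lysates analysed by western blot for PARP cleavage.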
Background: A western blot detects proteins with antibodies after separation by electrophoresis.

The next assay relates to CCRF-CEM. The assay can be described thus: Antiproliferative activity against human CCRF-CEM cells assessed as cell growth inhibition by measuring reduction in net protein increase inhibition by SRB assay. Type of assay: functional. The conditions noted are these: pooled result: one value given for 6 cell lines, strains, targets or settings. (In general: Sulforhodamine B stains cellular protein and so reports cell mass.)

Assay [5] has as its system A2780. The assay can be described thus: Inhibition of cell migration in human A2780 cells at 500 nM measured up to 48 hrs by wound healing scratch assay. Type of assay: functional. The arrangement: scale not given: the % may be the effect or the level left. Summed up:
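Wound-healing scratch assay: A2780 cells treated with DMSO or 500nM compound, imaged at 0, 12, 24 and 48h; wound closure quantified relative to DMSO wells.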

Assay [6] has as its target Transcription factor p65 (Homo sapiens) (UniProt Q04206). Kind of assay: Covalent modification of RELA in human OVCAR-5 cells assessed as increase in PARP cleavage at 10 uM incubated for 2 hrs by Western blot analysis. Type of assay: cell-based. The conditions noted are these: filed as modulator. Summed up:
as §2

Assay [7] shares this target. The assay can be described thus: Inhibition of TNF-alpha induced RELA in human A549 cells assessed as reduction in NFkappaB mediated gene expression pretreated for 2 hrs followed by TNF-alpha stimulation for 3 hrs by […]. In kind it is cell-based. The conditions noted are these: filed as modulator, DDE = dose-dependent effect. Put shortly:
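TNFα-induced NFκB reporter assay run as a dose-response with compound.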

The subject of assay [8] is OVCAR-5. Kind of assay: Antiproliferative activity against human OVCAR-5 cells assessed as cell growth inhibition at 1.11 to 10 uM incubated for 6 hrs followed by compound removal and measured up to 72 hrs by IncuCyte live-cell imaging assay. Type of assay: functional, cell-based.
A further assay is filed under the species Homo sapiens. The assay can be described thus: Covalent modification of N-terminal hexa-his-tagged human recombinant IKKbeta/ N-terminus mouse recombinant RELA (1 to 325 residues) assessed as tertiary complex formation with RELA by measuring high molecular weight band formation at 1:1:1 protein/protein to compound concentration measured after 24 hrs by SDS-PAGE based silver staining analysis. The conditions noted are these: filed as modulator. Summed up: (§3)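 Recombinant RELA and/or IKKβ proteins incubated in vitro with compound at equimolar or 10x concentration; mixtures resolved by SDS-PAGE and silver stained to detect the recombinant proteins and high molecular weight bands.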

Assay [9] addresses Transcription factor p65 (Homo sapiens) (UniProt Q04206). Kind of assay: Covalent modification of RELA in human MIA PaCa-2 cells assessed as high molecular weight band formation at 10 uM incubated for 2 hrs by Western blot analysis. In kind it is cell-based. The conditions noted are these: filed as modulator. Put shortly:
(§4)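 Non-transformed immortalized fallopian tube epithelial FT282C11, MiaPaCa2 or OVCAR5 cells treated with or without compound; lysates analysed by western blot probed with RELA antibody for high molecular weight bands.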

Assay [10] has the same target. The assay can be described thus: Covalent modification of RELA in TNF-alpha induced human OVCAR-5 cells assessed as inhibition of phosphorylation of IkappaB-alpha at 10 uM pretreated for 2 hrs followed by TNF-alpha stimulation for 10 mins by Western blot analysis. The note with it: filed as modulator. Type of assay: cell-based. Put shortly: as §1
In a further assay the test system is SF-268. Kind of assay: Antiproliferative activity against human SF-268 cells assessed as reduction in the net protein increase inhibition by SRB assay. Type of assay: functional. The note with it: pooled result: one value given for 6 cell lines, strains, targets or settings.
The target in assay [11] is Transcription factor p65 (Homo sapiens) (UniProt Q04206). Kind of assay: Covalent modification of RELA in human OVCAR-5 cells assessed as high molecular weight band formation at 10 uM incubated for 2 hrs by Western blot analysis. Type of assay: cell-based. The conditions noted are these: filed as modulator. Summed up:
as §4

For assay [12], the target named is T1, Inhibitor of nuclear factor kappa-B kinase subunit beta (Homo sapiens) (UniProt O14920).
T1 sequence (whole entry): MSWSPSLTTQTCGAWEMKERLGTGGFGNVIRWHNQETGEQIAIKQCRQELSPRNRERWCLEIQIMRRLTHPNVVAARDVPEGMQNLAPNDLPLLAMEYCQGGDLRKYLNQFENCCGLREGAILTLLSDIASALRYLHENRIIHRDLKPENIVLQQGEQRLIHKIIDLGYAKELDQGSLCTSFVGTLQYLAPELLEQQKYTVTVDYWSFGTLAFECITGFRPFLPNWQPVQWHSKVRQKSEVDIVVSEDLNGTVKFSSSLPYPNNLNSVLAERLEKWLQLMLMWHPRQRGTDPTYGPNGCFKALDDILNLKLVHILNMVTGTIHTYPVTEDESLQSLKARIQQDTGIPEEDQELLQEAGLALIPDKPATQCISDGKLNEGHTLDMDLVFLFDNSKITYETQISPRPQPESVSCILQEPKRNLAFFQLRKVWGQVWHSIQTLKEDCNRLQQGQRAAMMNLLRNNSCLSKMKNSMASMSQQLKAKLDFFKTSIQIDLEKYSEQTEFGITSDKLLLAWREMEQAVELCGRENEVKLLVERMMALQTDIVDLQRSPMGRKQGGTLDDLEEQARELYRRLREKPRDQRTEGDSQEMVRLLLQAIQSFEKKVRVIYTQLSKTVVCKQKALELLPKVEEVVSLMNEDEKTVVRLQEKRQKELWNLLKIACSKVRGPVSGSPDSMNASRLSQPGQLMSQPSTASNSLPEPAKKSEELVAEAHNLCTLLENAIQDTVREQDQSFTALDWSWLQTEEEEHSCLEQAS
The assay can be described thus: Covalent modification of N-terminal hexa-his-tagged human recombinant IKKbeta assessed as high molecular weight band formation at 1:1 protein to compound concentration measured after 24 hrs by SDS-PAGE based silver staining analysis. The conditions noted are these: filed as modulator. Put shortly:
as §3

Assay [13] concerns the target Transcription factor p65 (Homo sapiens) (UniProt Q04206). Kind of assay: Covalent modification of RELA in human OVCAR-5 cells assessed as high molecular weight band formation incubated for 2 hrs by Western blot analysis. In kind it is cell-based. The note with it: filed as modulator. Summed up:
as §4

Assay [14] has as its system A2780. Kind of assay: Inhibition of colony formation in human A2780 cells measured every day up to 4 days by IncuCyte live-cell imaging assay. Type of assay: functional, cell-based. The note with it: DDE = dose-dependent effect. Summed up: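 A2780 ovarian cancer cells sparsely plated and grown with or without compound for 4 days under continuous Incucyte S3 live-cell imaging; colonies quantified against DMSO-treated wells at several time points.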

Assay [15] deals with Transcription factor p65 (Homo sapiens) (UniProt Q04206). The assay can be described thus: Covalent modification of RELA in human FT282C11 cells assessed as high molecular weight band formation at 10 uM incubated for 2 hrs by Western blot analysis. In kind it is cell-based. The note with it: filed as modulator. Summed up:
as §4

The source made the active and inactive calls. The rule behind the calls is not given here.

Transcription factor p65 (Homo sapiens), sequence (Q04206 whole entry): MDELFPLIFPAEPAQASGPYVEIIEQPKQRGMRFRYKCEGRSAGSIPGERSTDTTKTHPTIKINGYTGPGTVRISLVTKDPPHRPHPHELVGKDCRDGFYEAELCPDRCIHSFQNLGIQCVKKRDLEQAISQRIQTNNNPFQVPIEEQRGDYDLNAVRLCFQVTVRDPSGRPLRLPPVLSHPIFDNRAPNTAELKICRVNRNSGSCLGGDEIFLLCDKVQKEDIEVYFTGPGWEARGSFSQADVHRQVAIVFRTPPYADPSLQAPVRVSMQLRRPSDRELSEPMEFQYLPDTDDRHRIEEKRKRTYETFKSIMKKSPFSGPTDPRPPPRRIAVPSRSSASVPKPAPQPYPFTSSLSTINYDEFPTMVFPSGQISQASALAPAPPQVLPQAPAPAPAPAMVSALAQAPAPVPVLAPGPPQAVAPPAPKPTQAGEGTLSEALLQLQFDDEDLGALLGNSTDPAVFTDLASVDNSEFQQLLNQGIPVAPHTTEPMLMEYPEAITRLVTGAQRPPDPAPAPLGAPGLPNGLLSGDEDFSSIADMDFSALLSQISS

With `CC1CC2(OC1=O)C(=O)N(CCCCCCCN1C(=O)C3(CC(C)C(=O)O3)c3ccccc31)c1ccccc12` (stereo unspecified), the half-inhibitory concentration (IC50) with OVCAR-5 [1], in the assay on A2780 [2] and in the assay on MIA PaCa-2 was > 10000 nM throughout.

Take `C=C1CC2(OC1=O)C(=O)N(Cc1ccc(CN3C(=O)C4(CC(=C)C(=O)O4)c4ccccc43)cc1)c1ccccc12` (stereo unspecified): the values for the IC50 in the assay on OVCAR-5 [1], in the assay on A2780 [2] and in the assay on MIA PaCa-2 were 180 nM, 310 nM and 270 nM, respectively.

Regarding `C=C1CC2(OC1=O)C(=O)N(CCCCCCN1C(=O)C3(CC(=C)C(=O)O3)c3ccccc31)c1ccccc12` (stereo unspecified), the figures for the concentration for half-maximal inhibition (IC50) with OVCAR-5 [1], in the assay on A2780 [2] and with MIA PaCa-2 were 300 nM, 410 nM and 230 nM, respectively.

Regarding `C=C1CC2(OC1=O)C(=O)N(CCCCCCCCCCCCN1C(=O)C3(CC(=C)C(=O)O3)c3ccccc31)c1ccccc12` (stereo unspecified), the values for the 50% inhibitory concentration (IC50) in the assay with OVCAR-5 [1], with A2780 [2] and in the assay on MIA PaCa-2 were 420 nM, 500 nM and 1500 nM, respectively.

`C=C1CC2(OC1=O)C(=O)Nc1ccccc12` (stereo unspecified): the IC50 in the assay with OVCAR-5 [1] was 3130 nM; with A2780 [2] it was 990 nM; in the assay with MIA PaCa-2, 2050 nM.

Take `C=C1CC2(OC1=O)C(=O)N(CCCCCCCCN1C(=O)C3(CC(=C)C(=O)O3)c3ccccc31)c1ccccc12` (stereo unspecified): the IC50 in the assay with OVCAR-5 [1] stood at 390 nM; in the assay with A2780 [2], 600 nM; with MIA PaCa-2 it was 740 nM.

With `C=C1CC2(OC1=O)C(=O)N(CCCCCCCCCCCN1C(=O)C3(CC(=C)C(=O)O3)c3ccccc31)c1ccccc12` (stereo unspecified), the IC50 in the assay on OVCAR-5 [1] was found to be 830 nM; in the assay on A2780 [2], 770 nM; in the assay with MIA PaCa-2 it was 2030 nM.

On to `C=C1CC2(OC1=O)C(=O)N(CCCCCCCCCCN1C(=O)C3(CC(=C)C(=O)O3)c3ccccc31)c1ccccc12` (stereo unspecified), for which the half-maximal inhibitory concentration (IC50) in the assay on OVCAR-5 [1] was 410 nM; in the assay on A2780 [2], 490 nM; in the assay on MIA PaCa-2, 560 nM.

For `C=C1CC2(OC1=O)C(=O)N(CCN1C(=O)C3(CC(=C)C(=O)O3)c3ccccc31)c1ccccc12` (stereo unspecified), the IC50 in the assay on OVCAR-5 [1] amounted to 320 nM; with A2780 [2], 390 nM.

Turning to `C=C1CC2(OC1=O)C(=O)N(CCCCN1C(=O)C3(CC(=C)C(=O)O3)c3ccccc31)c1ccccc12` (stereo unspecified), the IC50 in the assay on OVCAR-5 [1] amounted to 150 nM; in the assay on A2780 [2], 360 nM.

In the case of `C=C1CC2(OC1=O)C(=O)N(CCCCCCCN1C(=O)C3(CC(=C)C(=O)O3)c3ccccc31)c1ccccc12` (stereo unspecified), the concentration for half-maximal inhibition (IC50) is 340 nM in the assay on OVCAR-5 [1], 410 nM in the assay with A2780 [2] and 260 nM in the assay with MIA PaCa-2.

With `C=C1CC2(OC1=O)C(=O)N(CCCCCCCCCN1C(=O)C3(CC(=C)C(=O)O3)c3ccccc31)c1ccccc12` (stereo unspecified), the IC50 was 480 nM in the assay with OVCAR-5 [1], 1080 nM in the assay with A2780 [2] and 1220 nM with MIA PaCa-2.

Take `C=C1CC2(OC1=O)C(=O)N(CCCN1C(=O)C3(CC(=C)C(=O)O3)c3ccccc31)c1ccccc12` (stereo unspecified): the results for the IC50 with OVCAR-5 [1], with A2780 [2] and in the assay with MIA PaCa-2 were 90 nM, 230 nM and 130 nM, respectively. Further, the result (in assay [3]; in [4]; in [6]; in the assay on OVCAR-5 [8]; in the assay filed under Homo sapiens; in assay [9]) was Active. For the same compound, the result in assay [10], in [11], in assay [12], in assay [13] and in assay [15] was Active. The concentration for 50% growth inhibition (GI50) in the assay with CCRF-CEM came to 380 nM; in the assay on SF-268, 1760 nM. The Activity in the assay with A2780 [5] came out at 50%. Further, the inhibition entry (in assay [7]; in the assay on A2780 [14]) was “Dde” throughout.

Consider `C=C1CC2(OC1=O)C(=O)N(CCCCCN1C(=O)C3(CC(=C)C(=O)O3)c3ccccc31)c1ccccc12` (stereo unspecified), for which the values for the half-inhibitory concentration (IC50) in the assay with OVCAR-5 [1], with A2780 [2] and in the assay on MIA PaCa-2 were 90 nM, 270 nM and 200 nM, respectively.

What is called IC50 is the concentration that gives 50% inhibition. Usually GI50 stands for the concentration giving 50% growth inhibition.
